Measurements gathered from unrelated publications.
Each line is one published result; the experiments were not run side by side.
ALK C1156Y: ALK tyrosine kinase receptor (ALK, Homo sapiens, UniProt Q9UM73, C1156Y)
ALK: ALK tyrosine kinase receptor (ALK, Homo sapiens, UniProt Q9UM73)
ALK L1196M: ALK tyrosine kinase receptor (ALK, Homo sapiens, UniProt Q9UM73, L1196M)

SMILES | target | test | conditions | remaining binding [%]
O=C(NCC1CCOCC1)c1n[nH]cc1NC(=O)c1c(F)cccc1F | ALK C1156Y | binding, competition with immobilised ligand | 1 µM | 99
Cc1cnn2ncc(-c3ccnc(N(C)C)n3)c2c1 | ALK C1156Y | binding | 1 µM | 100
O=C(NCCCN1CCOCC1)c1ccc(Nc2nccc(-c3cc4ccccc4s3)n2)cc1 | ALK C1156Y | binding, competition with immobilised ligand | 1 µM | 97
C[C@H](c1ccc(F)cc1)N(Cc1cccc(C(=O)O)c1)C(=O)c1cnc2ccccc2c1 | ALK | cell-free assay, competition with immobilised ligand | 1 µM | 94
C[C@@H](c1ccc(-n2cnc3c(N)ncnc32)cc1)N1CCc2nn(C)c(Cc3ccccc3)c2C1=O | ALK L1196M | binding, competition with immobilised ligand | 0.1 µM | 60
O=C(c1ccc(Nc2nccc(-c3cc4ccccc4s3)n2)cc1)N1CCC(N2CCCC2)CC1 | ALK | binding, competition with immobilised ligand | 1 µM | 84
c1cncc(-c2cccc(Nc3nccc(NC4CCCCC4)n3)c2)c1 | ALK L1196M | binding, competition with immobilised ligand | 10 µM | 57
COc1ccnn2ncc(-c3ccnc(N(C)C)n3)c12 | ALK L1196M | binding | 1 µM | 91
COc1ncc2cc3ccccc3nc2c1C#N | ALK C1156Y | cell-free assay, competition with immobilised ligand | 5 µM | 96
N#Cc1ccccc1CSc1nnc2c(n1)[nH]c1ccccc12 | ALK | binding, competition with immobilised ligand | 10 µM | 72
O=C(NC[C@@H]1[C@H]2CN(C(=O)OCc3cc(C(F)(F)F)cc(C(F)(F)F)c3)C[C@@H]12)c1ccc2[nH]nnc2c1 | ALK | cell-free assay, competition with immobilised ligand | 1 µM | 79
CN(C)c1nccc(-c2cnc3ncccn23)n1 | ALK C1156Y | binding | 1 µM | 82
O=C(c1ccc(Nc2ncc(Cl)c(-c3ccc(Cl)s3)n2)cc1)N1CCC(N2CCCC2)CC1 | ALK L1196M | binding, competition with immobilised ligand | 1 µM | 67
CN1CCN(c2ccc(Nc3nccc(-c4ccccc4)n3)cc2C(F)(F)F)CC1 | ALK C1156Y | binding | 10 µM | 60
O=C(NCCCN1CCOCC1)c1ccc(Nc2ncc(Cl)c(-c3ccc(Cl)s3)n2)cc1 | ALK C1156Y | binding, competition with immobilised ligand | 1 µM | 61
CC(C)(C)c1ccc(-c2nc(CBr)nn2-c2cccc(O)c2)cc1 | ALK | cell-free assay, competition with immobilised ligand | 10 µM | 78
CO[C@@H](C)c1c(Nc2ccc([C@H](N(C)C(=O)C3CCS(=O)(=O)CC3)C(F)(F)F)cc2)cnc2cc(Cl)nn12 | ALK C1156Y | cell-free assay, competition with immobilised ligand | 1 µM | 89
C[C@H]1CCN(c2nccc(-c3cnn4ncccc34)n2)C1 | ALK C1156Y | binding | 1 µM | 99
O=S(=O)(NC1CCC(c2cc(F)ccc2F)(S(=O)(=O)c2ccc(Cl)cc2)CC1)C(F)(F)F (centres unmarked) | ALK L1196M | cell-free assay, competition with immobilised ligand | 1 µM | 94

SMILES | target | test | conditions | remaining binding [%]
O=C(Nc1c[nH]nc1C(=O)NC1CCNCC1)c1cc(F)cc(F)c1 | ALK | binding, competition with immobilised ligand | 1 µM | 91
Cc1cnc(Nc2ccc(C(=O)N3CCC(N4CCCC4)CC3)cc2)nc1-c1cc2ccccc2s1 | ALK L1196M | binding, competition with immobilised ligand | 1 µM | 82
CC1CCCN1c1nccc(-c2cnn3ncccc23)n1 (centres unmarked) | ALK | binding | 1 µM | 69
COc1ccc2c(c1)O[C@H](c1ccc(OC)c(OC)c1)C[C@@H]2NC(=O)C1(c2ccc3c(c2)OC(F)(F)O3)CC1 | ALK | cell-free assay, competition with immobilised ligand | 1 µM | 100
O=C(c1ccc(Nc2ncc(Cl)c(-c3cc4ccccc4s3)n2)cc1)N1CCC(N2CCCC2)CC1 | ALK L1196M | binding, competition with immobilised ligand | 1 µM | 100
C=CC(=O)N1CCC(C(=O)NCC(=O)N2CCN(c3nc(-c4cnc(N)nc4C(F)F)nc(N4CCOCC4)n3)CC2)CC1 | ALK | binding, competition with immobilised ligand | 1 µM | 71
C[C@@H]1CN(c2cc(-c3n[nH]c4ccc(OC5(C)CC5)cc34)ncn2)C[C@H](C)O1 | ALK | cell-free assay, competition with immobilised ligand | 0.1 µM | 65
COc1cnc(Nc2cccc(S(N)(=O)=O)c2)nc1N1CCN(c2ccccc2)C(=O)C1 | ALK L1196M | binding, competition with immobilised ligand | 1 µM | 81
C[C@@H]1CN(c2cc(-c3nn(C)c4ccc(OC5(C)CC5)cc34)ncn2)C[C@H](C)O1 | ALK L1196M | cell-free assay, competition with immobilised ligand | 1 µM | 98
Nc1ncc2c(n1)-c1c([nH]c3ccc(C#CC4CC4)cc13)CCCC2 | ALK C1156Y | binding, competition with immobilised ligand | 1 µM | 84
FC(F)(F)Oc1cccc(-c2cnc3ccc(-c4ccncc4)nn23)c1 | ALK | cell-free assay, competition with immobilised ligand | 5 µM | 100
CN1CCN(c2ccc(Nc3nccc(-c4cccc([N+](=O)[O-])c4)n3)cc2C(F)(F)F)CC1 | ALK L1196M | binding | 10 µM | 76
C[C@@H]1CN(c2ccc3ncc(-c4ccc5[nH]nc(C6CC6)c5c4)n3n2)C[C@H](C)O1 | ALK | binding, competition with immobilised ligand | 50 nM | 64
CN(C)c1nccc(-c2cnn3ncccc23)n1 | ALK | binding | 1 µM | 100
CCCCN(CCCC)C(=O)CN1C[C@H](c2cc(OC)c3c(c2)OCO3)[C@@H](C(=O)O)[C@@H]1CC(C)(C)CCC | ALK C1156Y | cell-free assay, competition with immobilised ligand | 1 µM | 100
CNC(=O)[C@@H]1CC[C@@H](n2c(-c3ccc4cnccc4c3)nc3ccc(C(=O)NCc4cccc(C(N)=O)c4)cc32)C1 | ALK C1156Y | binding, competition with immobilised ligand | 1 µM | 100
N[C@@H]1CCN(c2nccc(-c3cnn4ncccc34)n2)C1 | ALK L1196M | binding | 1 µM | 100
COc1cnc(Nc2cccc(S(N)(=O)=O)c2)nc1N1CCN(c2ccccc2)CC1 | ALK C1156Y | binding, competition with immobilised ligand | 1 µM | 100
CN(C)c1ncc(F)c(-c2cnn3ncccc23)n1 | ALK C1156Y | binding | 1 µM | 80
